The source of these data is ChEMBL document CHEMBL1129388, “Structure-activity modifications of the HIV-1 inhibitors (+)-calanolide A and (-)-calanolide B” (J Med Chem, 1996).

As usually defined, the EC50 is the midpoint of the concentration-response curve. Lower therefore signals an effect from little substance. The IC50 is the concentration needed to halve the response being measured. Read a high IC50 as lower potency.

The subject of test [1] is CEM-SS. In words: Using the XTT assay for cell viability, effective concentration to protect human lymphoblastoid CEM-SS cells from the cytopathic effects of HIV-1 (RF strain) was determined; d - Not independently evaluated; not stable under assay conditions; rapidl y converts to active compound 2 under assay conditions. The test is classed as functional, cell-based.
Test [2] relates to CEM-SS. As to the kind of experiment: Using the XTT assay for cell viability, inhibitory concentration to protect human lymphoblastoid CEM-SS cells from the cytopathic effects of HIV-1 (RF strain) was determined; d - Not independently evaluated; not stable under assay conditions; rapid ly converts to active compound 2 under assay conditions. The class given is functional, cell-based.

Test [3] deals with CEM-SS. In words: Using the XTT assay for cell viability, inhibitory concentration to protect human lymphoblastoid CEM-SS cells from the cytopathic effects of HIV-1 (RF strain) was determined. The class given is functional, cell-based. The method in brief: (§1)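 Values reported as averages of quadruplicate determinations.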
For test [4], the system named is CEM-SS. As to the kind of experiment: Using the XTT assay for cell viability, effective concentration to protect human lymphoblastoid CEM-SS cells from the cytopathic effects of HIV-1 (RF strain) was determined. The test is classed as functional, cell-based. The method in brief:
as §1
On the technique in general: Tetrazolium dyes change colour on reduction, which living cells bring about.

Test [5] can be described thus: Ratio of inhibitory concentration to that of effective concentration for protection of CEM-SS cells from cytopathic effects of HIV-1 (RF strain). The class given is functional. Put shortly: (§2)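 In vitro therapeutic index taken as IC50 divided by EC50.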
Test [6] relates to CEM-SS. In words: Using the XTT assay for cell viability, effective concentration to protect human lymphoblastoid CEM-SS cells from the cytopathic effects of HIV-1 (RF strain) was determined; c - not measurable. The class given is functional, cell-based. The method in brief:
as §1

For test [7], the system named is CEM-SS. As to the kind of experiment: Using the XTT assay for cell viability, inhibitory concentration to protect human lymphoblastoid CEM-SS cells from the cytopathic effects of HIV-1 (RF strain) was determined; c - not measurable. The class given is functional, cell-based. Put shortly: as §1
Test [8] concerns CEM-SS. In words: Ratio of inhibitory concentration to that of effective concentration for protection of CEM-SS cells from cytopathic effects of HIV-1 (RF strain); not measurable. The test is classed as functional, cell-based. Put shortly:
as §2
For orientation: Protection from cytopathic effect is a common read-out in antiviral testing.

The subject of test [9] is CEM-SS. In words: Using the XTT assay for cell viability, effective concentration to protect human lymphoblastoid CEM-SS cells from the cytopathic effects of HIV-1 (RF strain) was determined; c - not measurabel. The test is classed as functional, cell-based. Put shortly: as §1
Test [10] concerns CEM-SS. As to the kind of experiment: Using the XTT assay for cell viability, inhibitory concentration to protect human lymphoblastoid CEM-SS cells from the cytopathic effects of HIV-1 (RF strain) was determined; c - not measurabel. The test is classed as functional, cell-based. Put shortly:
as §1

For `CCCc1cc(=O)oc2c3c(c4c(c12)OC(C)(C)C=C4)O[C@@H](C)[C@H](C)[C@@H]3F`, the EC50 entry in test [1] is recorded as “Not independently evaluated”. Also, the IC50 result in test [2] was “Not independently evaluated”.

In test [3], `CCCc1cc(=O)oc2c3c(c4c(c12)OC(C)(C)CC4)O[C@@H](C)[C@H](C)C3=O` gave an IC50 of 7.9 µM. Moreover, in test [4], the midpoint of the response, the EC50, lay at 0.37 µM. In addition, the TI in [5] was 21.

The compound `CCCc1cc(=O)oc2c3c(c4c(c12)OC(C)(C)CC4)O[C@H](C)[C@@H](C)[C@@H]3O` had an IC50 in test [3] of 5.2 µM. The compound also showed an EC50 in [4] of 0.2 µM. The TI in [5] is on record as 23.

Compound `CCCc1cc(=O)oc2c3c(c4c(c12)OC(C)(C)C=C4)O[C@@H](C)[C@H](C)[C@@H]3O` [COSTATOLIDE] returned an IC50 in test [3] of 5.9 µM. Further, in [4], the EC50 was 0.2 µM. Further, the TI in test [5] stood at 31.

With `CCCc1cc(=O)oc2c3c(c4c(c12)OC(C)(C)C=C4)O[C@@H](C)[C@H](C)[C@@H]3N=[N+]=[N-]`, inhibition in [3] was half-maximal at 5.9 µM (IC50). In test [4], this compound showed an EC50 of 1.6 µM. Besides, in [5], the TI is listed as 4.

Consider `CCCc1cc(=O)oc2c3c(c4c(c12)OC(C)(C)C=C4)O[C@H](C)[C@@H](C)C3=O`, for which the midpoint of inhibition in [3], the IC50, lay at 9.3 µM. Further, the concentration for a half-maximal effect (EC50) in test [4] came to 0.15 µM. Further, the TI in test [5] is on record as 62.

In test [3], `CCCc1cc(=O)oc2c3c(c4c(c12)OC(C)(C)C=C4)O[C@@H](C)[C@H](C)C3=O` yielded an IC50 of 8.5 µM. In [4], the EC50 is 0.4 µM. Moreover, the TI in [5] was 24.

In the case of `CCCc1cc(=O)oc2c3c(c4c(c12)OC(C)(C)CC4)O[C@@H](C)[C@H](C)[C@@H]3O` [7,8-DIHYDROCALANOLIDE B], in test [3], the IC50 was found to be 8.2 µM. Besides, in test [4], the EC50 turned out to be 0.2 µM. Further, in test [5], the TI is 41.

`CCCc1cc(=O)oc2c3c(c4c(c12)OC(C)(C)C=C4)O[C@H](C)[C@@H](C)[C@@H]3O` [CALANOLIDE A]: the IC50 in test [3] worked out at 7.3 µM. The compound further returned an EC50 in test [4] of 0.18 µM. Also, the TI in [5] came to 40.

In [3], `CCCc1cc(=O)oc2c3c(c4c(c12)OC(C)(C)CC4)O[C@@H](C)[C@H](C)[C@@H]3N` showed an IC50 of 5.8 µM. The same compound gave an EC50 in [4] of 0.6 µM. For the same compound, the TI in [5] came to 10.

Take `CCCc1cc(=O)oc2c3c(c4c(c12)OC(C)(C)CC4)O[C@H](C)C(C)=C3`: the EC50 entry in test [6] is “Not measurable”. For the same compound, in test [7], the IC50 result is recorded as “Not measurable”.

Turning to `CCCc1cc(=O)oc2c3c(c4c(c12)OC(C)(C)C=C4)O[C@@H](C)[C@H](C)[C@@H]3S`, the IC50 in test [3] was over 150 µM. Besides, the TI result in test [8] is “Not measurable”. Also, the midpoint of the response in test [4], the EC50, lay at 8.4 µM.

Take `CCCc1cc(=O)oc2c3c(c4c(c12)OC(C)(C)C=C4)O[C@@H](C)[C@H](C)[C@H]3O` [(-)-CALANOLIDE A]: in test [9], the EC50 result is “Not measurable”. Besides, the IC50 entry in [10] was “Not measurable”.
